Measurements gathered from unrelated publications.
Each line is one published result; the experiments were not run side by side.
Target: Mitogen-activated protein kinase 10 (MAPK10, Homo sapiens, UniProt P53779)

Oc1cccc(-c2nc(N3CCOCC3)c3oc4ncccc4c3n2)c1  remaining activity (enzyme activity, inhibitor; 10 µM): 101%
CCOc1cc(-c2nncn2C)ccc1Nc1ncc2cc(C)nc(NCC(C)(C)C)c2n1  inhibition (enzyme activity, inhibitor, FRET; 1 µM): 80%
Cc1ccc(NC(=O)c2ccc(C)c(C(F)(F)F)c2)cc1C#Cc1nn(C2CCC(O)CC2)c2ncnc(N)c12 (stereo not drawn)  remaining signal (cell-free assay; 10 µM): 40%
CS(=O)(=O)c1cc(C2(NC(=O)c3cncc4c3cnn4-c3ccc(F)cc3)CC2)ccn1  remaining binding (cell-free assay, competition with immobilised ligand; 1 µM): 100%
COc1cc(-c2cc(-c3ccc(N4CCNCC4)cc3)cnc2C)cc(OC)c1OC  inhibition (enzyme activity, inhibitor; 0.1 µM): 1%
Nc1ncnc2c1ncn2[C@@H]1O[C@H](COP(=O)(O)OP(=O)(O)OP(=O)(O)O)[C@@H](O)[C@H]1O  ΔTm (thermal stability, DSF; 2 µM): ~4.6 °C
Cc1c(NC(=O)c2cc(C(N)=O)nc3cc(F)ccc23)c(C(F)(F)F)nn1Cc1ccc(C(C)(C)C)cc1  remaining binding (cell-free assay, competition with immobilised ligand; 1 µM): 100%
CC(C)(C)c1nc2c(s1)c1nc(N)ncc1c1ccc(NS(=O)(=O)c3c(F)cccc3F)c(F)c12  remaining activity (enzyme activity, inhibitor, radiometric; 1 µM): 70%
CCC(=O)N[C@@H]1CC[C@H](C(=O)N(C)c2ccc(-c3nc4ccccc4o3)cc2)C1  remaining binding (cell-free assay, competition with immobilised ligand; 1 µM): 100%
CC(C)(O)[C@H]1CC[C@H](Nc2ccc3ncc(-c4cccc(C(F)(F)F)c4)n3n2)CC1  remaining activity (enzyme activity, inhibitor; 1 µM): 107%
CNC(=O)c1cc(Oc2ccc(NC(=O)Nc3ccc(Cl)c(C(F)(F)F)c3)cc2)ccn1  inhibition (enzyme activity, inhibitor; 0.3 µM): 9%
C[C@H](c1ccnc(Nc2nc3ccc(-c4cc(N(C)C)ncn4)cc3[nH]2)c1)N1CCN(C(=O)CC(F)(F)F)CC1  remaining binding (cell-free assay, competition with immobilised ligand; 0.1 µM): 81%
COc1cc(Cl)c(C(=O)N[C@@H](CN[C@H]2CC[C@@H](N)CC2)Cc2ccc(C#N)cc2)cc1-c1ccc(CN[C@H](C)c2ccc(C)cc2)o1  remaining activity (enzyme activity, inhibitor; 1 µM): 93%
CC1=C(C#N)C(c2ccc3c(c2)c(NC(=O)c2ccccc2C)nn3C)C(C#N)=C(C)N1  remaining binding (cell-free assay, competition with immobilised ligand; 1 µM): 100%
Cc1sc(C(=O)NC2COC2)cc1-n1cc(NC(=O)Nc2c(F)cccc2Cl)cn1  remaining activity (enzyme activity, inhibitor; 10 µM): 10.5%
COc1cc2ncnc(Nc3ccc(Oc4ccccc4)cc3C)c2cc1OC  inhibition (enzyme activity, inhibitor; 1 µM): 5%
O=C1NC(=O)c2cc(Nc3ccc(F)cc3)c(Nc3ccc(F)cc3)cc21  remaining signal (cell-free assay; 0.5 µM): 97.3%
CC/C(=N\NC(=O)NCc1cccc(O)c1)c1ccc(O)c(C)c1O  inhibition (enzyme activity, inhibitor; 0.1 µM): -5%
COc1cc(Nc2cnc(C#N)c(O[C@H](C)CN(C)C)n2)ncc1-c1cnn(C)c1  remaining activity (enzyme activity, inhibitor, radiometric; 1 µM): 113%
N#CCCc1ccc2c(c1)-c1[nH]c3ccc([N+](=O)[O-])cc3c1CC(=O)N2  remaining signal (cell-free assay; 0.5 µM): 93.3%
CCS(=O)(=O)c1cc2cc(C[C@@](O)(CC(C)(C)c3ccc(F)cc3C(N)=O)C(F)(F)F)[nH]c2cn1  remaining binding (cell-free assay, competition with immobilised ligand; 1 µM): 100%
FC(F)(F)Oc1cccc(-c2cnc3ccc(-c4ccncc4)nn23)c1  activity vs control (enzyme activity, inhibitor, radiometric; 5 µM): 81%
CC(=O)N1CCC(c2ccc(C(=O)NC3=NCCN3)cc2C(F)(F)F)CC1  remaining binding (cell-free assay, competition with immobilised ligand; 1 µM): 100%
CCCS(=O)(=O)Nc1ccc(F)c(C(=O)c2c[nH]c3ncc(-c4ccc(Cl)cc4)cc23)c1F  inhibition (enzyme activity, inhibitor; 1 µM): < 10%
